This is an account of results in ChEMBL document CHEMBL2384930, “Interventional effects of plumbagin on experimental ulcerative colitis in mice” (J Nat Prod, 2013).

By bioavailability is commonly meant the share of a dose that reaches the circulation, judged against a reference dose that is usually intravenous.

Series [1] deals with Mus musculus. The series can be described thus: Antiinflammatory activity in C57-B16/J mouse chronic DSS-induced ulcerative colitis model assessed as decrease in serum IFNgamma level at 10 mg/kg administered for total of 3 weeks for alternative weeks with water measured after 63 days by ELISA relative to DSS-treated control. Format: functional, organism-based. On the set-up: dose 10 mg/kg. The essentials: (§1)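 Chronic model, 63 days: three cycles of 1 week 3% DSS, then 1 week of compound in drinking water, then 1 week of water. Serum from clotted blood (overnight, 3000g 10 min) analysed by sandwich ELISA with capture/detection antibodies, streptavidin-HRP and substrate, read at 450 nm. Means ± SE, n = 8−10, one-way ANOVA with Tukey test.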
For orientation: An ELISA detects its analyte on a solid surface through an enzyme-linked reagent.

The test system of series [2] is Mus musculus. Description: Antiinflammatory activity in C57-B16/J mouse DSS-induced ulcerative colitis model assessed as reduction of inflammatory CD14+/CD16+ level in peripheral blood at 6 to 10 mg/kg by flow cytometric analysis relative to DSS-treated control. Format: functional. On the set-up: scale not given: the % may be the effect or the level left. As to conditions: dose mg/kg 6-10. The essentials: (§2)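 Acute model: female C57-BL6/J mice, 8−10 weeks old, given 3% (w/v) DSS in drinking water, with bottles refilled at days 3 and 5. Oral dosing in drinking water (6, 8, 10 mg/kg, ethanol-dissolved) from day 6. Whole blood stained with anti-CD14-FITC/anti-CD16-PE for 30 min in the dark, RBC-lysed, then flow cytometry. Classic CD14+/CD16−, inflammatory CD14+/CD16+; n = 8.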

In series [3] the test system is Mus musculus. The series can be described thus: Antiinflammatory activity in C57-B16/J mouse chronic DSS-induced ulcerative colitis model assessed as decrease in serum IL-17 level at 10 mg/kg administered for total of 3 weeks for alternative weeks with water measured after 63 days by ELISA relative to DSS-treated control. Format: functional, organism-based. On the set-up: dose 10 mg/kg. The method in brief:
as §1

Series [4] deals with Mus musculus. Description: Antiinflammatory activity in C57-B16/J mouse acute DSS-induced ulcerative colitis model assessed as reversal of body weight loss at 6 to 10 mg/kg administered on day 6 measured up to day 12. Format: functional, organism-based. The method in brief: (§3)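 Acute model: female C57-BL6/J mice, 8−10 weeks old, given 3% (w/v) DSS in drinking water. Dosing in drinking water ad libitum at 6, 8 or 10 mg/kg (ethanol stock) from day 6. Vehicle control received ethanol-water. Body weight recorded every other day as percent change. Disease index scored from weight change, stool consistency (1–4), fecal occult blood and prolapse; n = 10.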

The test system of series [5] is Mus musculus. Description: Antiinflammatory activity in C57-B16/J mouse acute DSS-induced ulcerative colitis model assessed as suppression of clinical symptoms at 8 to 10 mg/kg administered on day 6 measured up to day 12. Format: functional, organism-based. The essentials: as §3
Series [6] deals with Mus musculus. Description: Antiinflammatory activity in C57-B16/J mouse chronic DSS-induced ulcerative colitis model assessed as restoration of colon size at 6 to 10 mg/kg administered for total of 3 weeks for alternative weeks with water measured after 63 days. The series is classed as functional, organism-based. The essentials:
(§4)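 Chronic model in female C57-BL6/J mice: three 3-week cycles of DSS, compound in drinking water and plain water, over 63 days. Mice euthanized by isoflurane overdose and colon length measured (cm). Clinical index scored from body weight change, colorectal length, stool consistency, occult blood and prolapse; n = 10. Statistics by ANOVA with Tukey test.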

The test system of series [7] is Mus musculus. Description: Antiinflammatory activity in C57-B16/J mouse DSS-induced ulcerative colitis model assessed as reduction of inflammatory CD14+/CD16+ level in peripheral blood at 8 to 10 mg/kg by flow cytometric analysis relative to DSS-treated control. Format: functional. As to conditions: dose mg/kg 8-10. The essentials: as §2
Background: A flow cytometer gives signals particle by particle.

Series [8] deals with Mus musculus. Description: Antiinflammatory activity in C57-B16/J mouse chronic DSS-induced ulcerative colitis model assessed as decrease in serum TNFalpha level at 10 mg/kg administered for total of 3 weeks for alternative weeks with water measured after 63 days by ELISA relative to DSS-treated control. On the set-up: dose 10 mg/kg. The series is classed as functional, organism-based. The essentials:
as §1

The test system of series [9] is Mus musculus. The series can be described thus: Antiinflammatory activity in C57-B16/J mouse chronic DSS-induced ulcerative colitis model assessed as suppression of clinical symptoms at 8 to 10 mg/kg administered for total of 3 weeks for alternative weeks with water measured after 63 days. The series is classed as functional, organism-based. The essentials: as §4

In series [10] the test system is Mus musculus. The series can be described thus: Antiinflammatory activity in C57-B16/J mouse chronic DSS-induced ulcerative colitis model assessed as decrease in serum IL-17 level at 8 mg/kg administered for total of 3 weeks for alternative weeks with water measured after 63 days by ELISA relative to DSS-treated control. The series is classed as functional, organism-based. On the set-up: dose 8 mg/kg. The essentials: as §1

The subject of series [11] is Mus musculus. Description: Toxicity in C57-B16/J mouse DSS-induced ulcerative colitis model assessed as circulating CD14+/CD16- level at 6 to 10 mg/kg by flow cytometric analysis relative to DSS-treated control. Format: organism-based. On the set-up: dose 6-10 mg/kg. The following applies: in vivo. The method in brief:
as §2

Series [12] concerns Mus musculus. The series can be described thus: Antiinflammatory activity in C57-B16/J mouse DSS-induced ulcerative colitis model assessed as restoration of crypts at 10 mg/kg by hematoxylin-eosin staining-based microscopic analysis. Format: functional, organism-based. On the set-up: dose 10 mg/kg. The essentials: (§5)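 Female C57-BL6/J mice, 8−10 weeks old, given 3% (w/v) DSS in drinking water. Compound dissolved in ethanol and mixed into drinking water, given ad libitum. Colorectal sections stained with hematoxylin and eosin and examined at 400× for crypts, goblet cells, submucosa and monocyte aggregation.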

Series [13] deals with Mus musculus. Description: Antiinflammatory activity in C57-B16/J mouse DSS-induced ulcerative colitis model assessed as restoration of submucosa at 10 mg/kg by hematoxylin-eosin staining-based microscopic analysis. Format: functional, organism-based. On the set-up: dose 10 mg/kg. The method in brief: as §5
Series [14] in a line: Oral bioavailability in rat. Format: ADME, organism-based. The following applies: in vivo.
For series [15], the system named is Mus musculus. The series can be described thus: Antiinflammatory activity in C57-B16/J mouse DSS-induced ulcerative colitis model assessed as restoration of goblet cells at 10 mg/kg by hematoxylin-eosin staining-based microscopic analysis. On the set-up: dose 10 mg/kg. Format: functional, organism-based. The method in brief:
as §5

Series [16] concerns Mus musculus. The series can be described thus: Antiinflammatory activity in C57-B16/J mouse DSS-induced ulcerative colitis model assessed as reduction in monocyte aggregation at 10 mg/kg by hematoxylin-eosin staining-based microscopic analysis. The series is classed as functional, organism-based. On the set-up: dose 10 mg/kg. The method in brief:
as §5

Calls of active or inactive are those of the source. No cut-off for these calls is given here.

On to `CC1=CC(=O)c2c(O)cccc2C1=O` [PLUMBAGIN], for which the result in the series with Mus musculus [1], in the series with Mus musculus [3], in the series on Mus musculus [5], in the series on Mus musculus [6], with Mus musculus [8] and with Mus musculus [9] was Active. The result with Mus musculus [12], in the series with Mus musculus [13], in the series with Mus musculus [15] and in the series on Mus musculus [16] was Active. The values for the Activity in the series on Mus musculus [2] and in the series with Mus musculus [11] were 0.3% and 77%, respectively. Moreover, the result in the series on Mus musculus [4] and with Mus musculus [10] was inactive. Further, the “fold change (FC)” value with Mus musculus [7] is over 3. This compound registered a bioavailability in series [14] of 38%.
